According to ChEMBL document CHEMBL4014341, “Discovery of a Human Neuromedin U Receptor 1-Selective Hexapeptide Agonist with Enhanced Serum Stability” (J Med Chem, 2017):
Active and inactive are the calls of the source. No cut-off for these calls is given here. Square brackets hold non-standard residues; d marks the D form. Peptide text beside a SMILES is read from it. * marks the point of attachment. Phe(4-NO2) = N[C@@H](Cc1ccc([N+](=O)[O-])cc1)C(=O)O; Phe(4-CF3) = N[C@@H](Cc1ccc(C(F)(F)F)cc1)C(=O)O; Phe(4-Br) = N[C@@H](Cc1ccc(Br)cc1)C(=O)O; Phe(4-CN) = N#Cc1ccc(C[C@H](N)C(=O)O)cc1; Phe(4-Cl) = N[C@@H](Cc1ccc(Cl)cc1)C(=O)O; αMeW = C[C@](N)(Cc1c[nH]c2ccccc12)C(=O)O; Phe(3-F) = N[C@@H](Cc1cccc(F)c1)C(=O)O; Phe(4-F) = N[C@@H](Cc1ccc(F)cc1)C(=O)O; Phe(2-F) = N[C@@H](Cc1ccccc1F)C(=O)O; Acetyl(2-thienyl) = O=C(Cc1cccs1)*

Key:
[1] = molecular target: Neuromedin-U receptor 2 (Homo sapiens) (UniProt Q9GZQ4); assay: Agonist activity at human NMUR2 expressed in CHO cells assessed as induction of Ca2+ flux at 0.1 to 10 nM after 18 hrs by Fluo-4 AM dye based FLIPR assay relative to NMU; format: functional, cell-based
Procedure, shortened: (§1)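 Human NMUR1 or NMUR2 stably expressed in CHO cells was assayed by Fluo-4 AM (4 μM, 40 min) FLIPR calcium flux, with cells seeded 18 h before. Peptides were tested at single concentrations of 0.1, 10 or 100 nM. Maximal response is expressed as % of hNMU at 1000 nM (=100%).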

[2] = molecular target: T1, Neuromedin-U receptor 1 (Homo sapiens) (UniProt Q9HB89); assay: Agonist activity at human NMUR1 expressed in CHO cells assessed as induction of Ca2+ flux at 0.1 to 10 nM after 18 hrs by Fluo-4 AM dye based FLIPR assay relative to NMU; format: functional, cell-based; procedure, shortened: as §1
T1 sequence (whole entry): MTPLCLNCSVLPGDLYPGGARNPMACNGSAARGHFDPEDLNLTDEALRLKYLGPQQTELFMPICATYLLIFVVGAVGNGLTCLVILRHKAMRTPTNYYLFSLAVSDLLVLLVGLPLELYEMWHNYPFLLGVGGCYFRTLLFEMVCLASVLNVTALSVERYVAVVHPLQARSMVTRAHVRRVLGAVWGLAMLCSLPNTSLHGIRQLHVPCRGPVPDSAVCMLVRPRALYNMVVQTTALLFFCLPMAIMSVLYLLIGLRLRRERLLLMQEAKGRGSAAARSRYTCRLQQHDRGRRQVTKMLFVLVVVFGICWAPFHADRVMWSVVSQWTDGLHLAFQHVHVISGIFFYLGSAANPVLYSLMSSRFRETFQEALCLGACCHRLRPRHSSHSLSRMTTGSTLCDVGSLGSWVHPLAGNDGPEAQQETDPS

[3] = molecular target: Neuromedin-U receptor 2 (Homo sapiens) (UniProt Q9GZQ4); assay: Agonist activity at human NMUR2 expressed in CHO cells assessed as induction of Ca2+ flux at 10 nM after 18 hrs by Fluo-4 AM dye based FLIPR assay relative to NMU; format: functional, cell-based; procedure, shortened: as §1
[4] = molecular target: T1, Neuromedin-U receptor 1 (Homo sapiens); assay: Agonist activity at human NMUR1 expressed in CHO cells assessed as induction of Ca2+ flux at 0.1 nM after 18 hrs by Fluo-4 AM dye based FLIPR assay relative to NMU; format: functional, cell-based; procedure, shortened: as §1
[5] = Clearance in Wistar rat at 1 mg, iv up to 240 mins by LC/MS analysis; format: ADME, organism-based; details: in vivo
[6] = AUC in Wistar rat at 1 mg, iv up to 240 mins by LC/MS analysis; format: ADME, organism-based; set-up: dose 1 mg, time < 4 hr, route intravenous; details: in vivo
[7] = MRT in Wistar rat at 1 mg, iv by LC/MS analysis; format: ADME, organism-based; details: in vivo
Prothrombin = Prothrombin (Homo sapiens, UniProt P00734); assay: Drug metabolism in human serum treated with (S)-2-((S)-1-((S)-2-((S)-2-((S)-3-(1H-indol-3-yl)-2-(2-(thiophen-2-yl)acetamido)propanamido)-3-(1H-indol-3-yl)-2-methylpropanamido)-5-guanidinopentanoyl)pyrrolidine-2-carboxamido)-5-guanidinopentanoic acid assessed as thrombin-mediated metabolite formation at 1 mM after 120 mins by RP-HPLC analysis; format: ADME; details: 2 h, 1000 µM
Rattus norvegicus = species on record: Rattus norvegicus; assay: Stability in rat serum at 1 mM at 120 mins by RP-HPLC/MS analysis
[8] = molecular target: Neuromedin-U receptor 2 (Homo sapiens) (UniProt Q9GZQ4); assay: Agonist activity at human NMUR2 expressed in CHO cells assessed as induction of Ca2+ flux at 0.1 uM after 18 hrs by Fluo-4 AM dye based FLIPR assay relative to NMU; format: functional, cell-based; procedure, shortened: as §1

Sequence of Neuromedin-U receptor 2 (Homo sapiens) (Q9GZQ4 whole entry): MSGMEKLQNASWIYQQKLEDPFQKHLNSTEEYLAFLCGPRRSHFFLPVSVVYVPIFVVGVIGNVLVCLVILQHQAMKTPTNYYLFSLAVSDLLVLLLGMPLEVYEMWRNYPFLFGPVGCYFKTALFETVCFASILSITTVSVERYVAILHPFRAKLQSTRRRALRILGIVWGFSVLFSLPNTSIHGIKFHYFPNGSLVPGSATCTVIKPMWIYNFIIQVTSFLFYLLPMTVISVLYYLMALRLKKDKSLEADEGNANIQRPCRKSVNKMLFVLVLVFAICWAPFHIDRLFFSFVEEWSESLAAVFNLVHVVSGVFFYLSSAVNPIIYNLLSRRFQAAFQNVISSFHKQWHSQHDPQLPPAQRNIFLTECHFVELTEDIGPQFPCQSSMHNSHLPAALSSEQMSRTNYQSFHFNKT

Structure (SMILES) | Activity [1] | Activity [2] | Activity [3] | also measured
N=C(N)NCCC[C@H](NC(=O)[C@@H]1CCCN1C(=O)[C@H](CCCNC(=N)N)NC(=O)[C@H](Cc1ccccc1F)NC(=O)[C@H](Cc1c[nH]c2ccccc12)NC(=O)Cc1cccs1)C(=O)N[C@@H](CC(N)=O)C(N)=O ({Acetyl(2-thienyl)}-W[Phe(2-F)]RPRN-NH2) | Active | Active |  | 
N=C(N)NCCC[C@H](NC(=O)[C@@H]1CCCN1C(=O)[C@H](CCCNC(=N)N)NC(=O)[C@H](Cc1cccc(F)c1)NC(=O)[C@H](Cc1c[nH]c2ccccc12)NC(=O)Cc1cccs1)C(=O)N[C@@H](CC(N)=O)C(N)=O ({Acetyl(2-thienyl)}-W[Phe(3-F)]RPRN-NH2) | Active | Active |  | 
N=C(N)NCCC[C@H](NC(=O)[C@@H]1CCCN1C(=O)[C@H](CCCNC(=N)N)NC(=O)[C@H](Cc1ccc(Br)cc1)NC(=O)[C@H](Cc1c[nH]c2ccccc12)NC(=O)Cc1cccs1)C(=O)N[C@@H](CC(N)=O)C(N)=O ({Acetyl(2-thienyl)}-W[Phe(4-Br)]RPRN-NH2) |  |  | inactive | 
N=C(N)NCCC[C@H](NC(=O)[C@@H]1CCCN1C(=O)[C@H](CCCNC(=N)N)NC(=O)[C@H](Cc1ccc(C(F)(F)F)cc1)NC(=O)[C@H](Cc1c[nH]c2ccccc12)NC(=O)Cc1cccs1)C(=O)N[C@@H](CC(N)=O)C(N)=O ({Acetyl(2-thienyl)}-W[Phe(4-CF3)]RPRN-NH2) |  |  | inactive | Activity [4]: Active
N#Cc1ccc(C[C@H](NC(=O)[C@H](Cc2c[nH]c3ccccc23)NC(=O)Cc2cccs2)C(=O)N[C@@H](CCCNC(=N)N)C(=O)N2CCC[C@H]2C(=O)N[C@@H](CCCNC(=N)N)C(=O)N[C@@H](CC(N)=O)C(N)=O)cc1 ({Acetyl(2-thienyl)}-W[Phe(4-CN)]RPRN-NH2) |  |  | inactive | 
N=C(N)NCCC[C@H](NC(=O)[C@@H]1CCCN1C(=O)[C@H](CCCNC(=N)N)NC(=O)[C@H](Cc1ccc(Cl)cc1)NC(=O)[C@H](Cc1c[nH]c2ccccc12)NC(=O)Cc1cccs1)C(=O)N[C@@H](CC(N)=O)C(N)=O ({Acetyl(2-thienyl)}-W[Phe(4-Cl)]RPRN-NH2) |  |  | Active | 
N=C(N)NCCC[C@H](NC(=O)[C@@H]1CCCN1C(=O)[C@H](CCCNC(=N)N)NC(=O)[C@H](Cc1ccc(F)cc1)NC(=O)[C@H](Cc1c[nH]c2ccccc12)NC(=O)Cc1cccs1)C(=O)N[C@@H](CC(N)=O)C(N)=O ({Acetyl(2-thienyl)}-W[Phe(4-F)]RPRN-NH2) | Active | Active |  | clearance [5]: 3.19 mL/min; AUC at 4 h [6]: 5300 ng·h/mL; MRT [7]: 11.5 min
N=C(N)NCCC[C@H](NC(=O)[C@@H]1CCCN1C(=O)[C@H](CCCNC(=N)N)NC(=O)[C@H](Cc1ccc([N+](=O)[O-])cc1)NC(=O)[C@H](Cc1c[nH]c2ccccc12)NC(=O)Cc1cccs1)C(=O)N[C@@H](CC(N)=O)C(N)=O ({Acetyl(2-thienyl)}-W[Phe(4-NO2)]RPRN-NH2) |  |  | inactive | 
C[C@@](Cc1c[nH]c2ccccc12)(NC(=O)[C@H](Cc1c[nH]c2ccccc12)NC(=O)Cc1cccs1)C(=O)N[C@@H](CCCNC(=N)N)C(=O)N1CCC[C@H]1C(=O)N[C@@H](CCCNC(=N)N)C(=O)O ({Acetyl(2-thienyl)}-W[αMeW]RPR-OH) |  | Active |  | Drug metabolism (Prothrombin): Metabolite_Detected; remaining at 2 h, 1000 µM (Rattus norvegicus): 101%; Activity [8]: inactive
